From ChEMBL document CHEMBL1149849, “Capnellenes from the Formosan soft coral Capnella imbricata” (2008)
The source made the active and inactive calls. No cut-off for these calls is given here.

Assays:
RAW264.7 [1] = test: Antiinflammatory activity against LPS-stimulated mouse RAW264.7 cells assessed as reduction of iNOS level at 10 uM after 16 hrs by DC protein assay; type: functional
Outline: (§1)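 RAW264.7 cells activated with E. coli LPS (0.01 µg/mL) for 16 h with or without test compound. Cells washed in ice-cold PBS, lysed, and centrifuged at 20000g, 30 min, 4 °C. Supernatant protein measured by DC assay (Lowry-modified); equal protein loaded for SDS-PAGE, transferred to PVDF, blocked, and probed 180 min with anti-iNOS or anti-COX-2 (1:1000). Levels reported relative to LPS-only control.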

RAW264.7 [2] = test: Antiinflammatory activity against LPS-stimulated mouse RAW264.7 cells assessed as reduction of COX2 level at 10 uM after 16 hrs by DC protein assay; type: functional; outline: as §1

Structure (SMILES): C=C1[C@H]2[C@@H](C[C@@H]1OC(C)=O)C[C@]1(C)CCC(C)(C)[C@H]21
- Activity (RAW264.7 [1]): inactive
- Activity (RAW264.7 [2]): inactive

Structure (SMILES): C=C1[C@H]2[C@@H](C[C@@H]1O)C[C@]1(C)CCC(C)(C)[C@H]21
- Activity (RAW264.7 [1]): inactive
- Activity (RAW264.7 [2]): inactive

Structure (SMILES): C=C1[C@@H](OC(C)=O)C[C@H]2C[C@]3(C)CCC(C)(C)[C@@H]3[C@@]12OC(C)=O
- Activity (RAW264.7 [1]): inactive
- Activity (RAW264.7 [2]): inactive

Structure (SMILES): C=C1[C@@H](O)C[C@H]2C[C@]3(CO)CCC(C)(C)[C@@H]3[C@@]12O
- Activity (RAW264.7 [1]): inactive
- Activity (RAW264.7 [2]): inactive

Structure (SMILES): C=C1[C@H]2[C@@H](C[C@@H]1O)C[C@]1(C)CC[C@](C)(CO)[C@H]21
- Activity (RAW264.7 [1]): inactive
- Activity (RAW264.7 [2]): inactive

Structure (SMILES): C=C1[C@@H](OC(C)=O)C[C@H]2C[C@]3(C)CCC(C)(C)[C@@H]3[C@@]12O
- Activity (RAW264.7 [1]): 54.4
- Activity (RAW264.7 [2]): 62.9

Structure (SMILES): C=C1[C@@H](O)C[C@H]2C[C@]3(C)CCC(C)(C)[C@@H]3[C@@]12O
- Activity (RAW264.7 [1]): 1.2
- Activity (RAW264.7 [2]): 24.8

Structure (SMILES): C=C1C(=O)C[C@H]2C[C@]3(C)CCC(C)(C)[C@@H]3[C@@]12O
- Activity (RAW264.7 [1]): 34.8
- Activity (RAW264.7 [2]): inactive

Structure (SMILES): CC1(C)CC[C@@]2(C)C[C@@H]3CC(=O)C(CO)=C3[C@@H]12
- Activity (RAW264.7 [1]): inactive
- Activity (RAW264.7 [2]): inactive
